STAT1 act – STAT1 signaling activators, primary screen, cell-based, HTS, luciferase reporter; NIH 3T3 STAT1-luciferase reporter, IFN-gamma, luminescence; 100% = IFN-gamma alone, no compound; actives 2.6% (n = 200,000); AID 932, 2007; activation (% of control), % at 5.5 µM;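 active = activation above the screen-wide mean activation plus 3 SD, cut at about 130% in these data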;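 note: raw ratio to IFN-gamma control signal so 100% means no change and 0% no light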
STAT3 activator – IL-6 driven STAT3 reporter potentiators, primary screen, U3A cells, luciferase, luminescence, MLSCN library | activation (% of control), % at 5.6 µM | IL-6 STAT3-luciferase reporter; 100% = signal with IL-6 EC80 alone | actives 0.91% (n = 190,000);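 active = activation above the screen-wide mean of compound activation plus 3 SD, cut at about 130% in these data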;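 note: 0% = background luminescence of wells with medium and substrate only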
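Test system: human U3A cells carrying STAT3-luciferase construct; control set: IL-6-only wells as 100% reference; timing: compound pre-incubation 1 h before IL-6, then 6 h stimulation at 37 °C; also added: IL-6 stimulus at 33 ng/mL final; evaluation: % activation versus median of IL-6-stimulated wells; detection: reporter luminescence signal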
FLuc inh counter – firefly luciferase enzyme inhibitors, primary screen, artefact control for luciferase-based inhibitor screens, biochemical, luminescence, ATPLite; Luciferin 4-monooxygenase (Photinus pyralis), P08659; 10 min; inhibition, % at 10 µM; actives 1.5% (n = 200,000); AID 1006, 2008;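 active = inhibition above about 50% when tested at 10 µM, limit read from the data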
Target sequence (P08659 whole entry, looked up): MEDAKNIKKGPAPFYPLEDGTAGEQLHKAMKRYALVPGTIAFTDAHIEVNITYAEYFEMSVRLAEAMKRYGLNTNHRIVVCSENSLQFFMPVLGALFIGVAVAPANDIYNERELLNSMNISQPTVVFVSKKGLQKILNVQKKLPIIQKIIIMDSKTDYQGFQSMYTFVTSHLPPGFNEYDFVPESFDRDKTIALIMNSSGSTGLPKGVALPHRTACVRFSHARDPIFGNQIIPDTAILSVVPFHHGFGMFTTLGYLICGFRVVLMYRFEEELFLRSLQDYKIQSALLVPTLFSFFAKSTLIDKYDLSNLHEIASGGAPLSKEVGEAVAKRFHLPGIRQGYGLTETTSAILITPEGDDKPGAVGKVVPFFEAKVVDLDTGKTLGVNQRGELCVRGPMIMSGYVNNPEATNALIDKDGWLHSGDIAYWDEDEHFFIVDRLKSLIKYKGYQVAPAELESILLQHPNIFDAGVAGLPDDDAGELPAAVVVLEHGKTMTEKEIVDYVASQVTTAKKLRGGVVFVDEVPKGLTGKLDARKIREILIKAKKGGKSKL
STAT3 inh – IL-6 driven STAT3 reporter inhibitors, primary screen, U3A cells, luciferase, luminescence, MLSCN library; IL-6 STAT3-luciferase reporter; host cell line lacks STAT1; inhibition, % at 5.5 µM; actives 0.89% (n = 190,000);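 active = inhibition above the mean inhibition across all screened compounds plus 3 SD, cut at about 44% in these data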;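 note: 0% = DMSO only wells and 100% = 100 µM nifuroxazide control wells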
FLuc stim CS – FLuc activators, initial screening, artefact control for FLuc-dependent activation tests, biochemical, ATPlite luminescence. Luciferin 4-monooxygenase (Photinus pyralis), P08659. ATPlite luciferase biochemical, 10 min; 0 = ATP-free wells, 1 = DMSO control. activation factor at 10 µM. 200,000 tested, under 10 active;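 active = luciferase activation factor, scaled between plate controls, of at least 2 with compound at 10 µM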
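Assay system: Luciferase/luciferin detection reagent, cell-free biochemical luciferase assay / Read-out: luciferase activation / Benchmarks: No-ATP low control, compound-free enzyme-plus-ATP high control / Medium: PBS buffer for ATP / Detection: luminescence measurement of luciferase light output / Schedule: 10 min at ambient temperature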
STAT1 blocker – STAT1 signaling inhibitors, primary screen, cell-based, HTS, luciferase reporter | actives 0.35% (n = 200,000) | inhibition, % at 5.5 µM | AID 920, 2007 | NIH 3T3 STAT1-luciferase reporter, IFN-gamma, luminescence;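 active = inhibition above a set limit, the mean inhibition across all tested compounds plus 3 SD, cut at about 34% in these data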;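 note: 0% = IFN-gamma with DMSO and 100% = IFN-gamma with 300 µM nifuroxazide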
Active calls of the source: *; / = not tested or not shown. Only some compounds are listed: those with a hit (about 4.9% of all), similar ones and a draw of the others.

SMILES	STAT1 act	STAT3 activator	FLuc inh counter	STAT3 inh	FLuc stim CS	STAT1 blocker
Cc1nc2cc(NC(=O)Nc3ccccc3Cl)ccc2n1C	61.7	29.9	91.2*	84.1*	0.1	40.0*
Cn1cc(/C=C2/SC(=O)N(c3ccccc3)C2=O)c2ccccc21	132.5*	172.3*	-1.9	-83.6	1	-36.4
CC(=Nc1cccc(O)c1)c1sc2ccccc2c1O	112.1	119.0	53.4*	-22.6	0.5	-14.5
COc1ccc(-c2cnnc(N/N=C/c3ccc(O)c(OC)c3)n2)cc1	117.7	100.0	81.2*	3.0	0.2	-19.6
COCCn1c(C)cc(C(=O)COC(=O)c2ccc([N+](=O)[O-])o2)c1C	93.7	93.8	35.6	14.7	0.6	5.5
COc1ccc(N=CC2=C(O)CCCC2=O)cc1	136.0*	96.0	7.2	9.8	0.9	-39.3
O=C(C1COc2ccccc2O1)N1CCc2ccccc21 (stereo not given)	130.9*	99.1	0.1	5.1	1	-33.8
COc1cccc(C(=O)COC(=O)c2ccc(NC(C)=O)cc2)c1	110.1	111.7	0.4	-13.9	1	-11.4
COc1ccc(-n2nc3cc(C)c(NC(C)=O)cc3n2)cc1	62.6	38.3	81.3*	76.5*	0.2	39.0*
COc1ccc(N=CC2=C(O)CC(C)(C)CC2=O)cc1	133.3*	95.5	7.5	7.9	0.9	-36.4
O=C(Nn1c(C2CCCCC2)nc2ccccc2c1=O)c1ccc([N+](=O)[O-])cc1Cl	93.1	100.6	-2.7	3.2	1	7.8
O=C(c1cc(-c2ccccc2)on1)N1CCCC1	132.2*	87.0	46.5	18.3	0.5	-34.9
CCOC(=O)c1c(C)[nH]c(N=Nc2cccc(C)c2)c1C	137.7*	106.1	12.9	-2.6	0.9	-40.8
CC(=O)OC1CSC2c3ccccc3C(=O)N2Cc2sccc21 (stereo not given)	99.4	95.3	-1.5	10.3	1	-1.2
CCc1ccc(OCC(=O)NC(NC(=S)Nc2ccc(Cl)cc2)C(Cl)(Cl)Cl)cc1 (stereo not given)	99.2	102.7	-9.7	-5.7	1.1	0.9
CCc1ccc(C(=O)COC(=O)c2n[nH]c3ccccc23)cc1	123.9	101.6	62.6*	4.0	0.4	-25.6
O=C(/C=C/c1ccc2c(c1)OCO2)Nc1c(C(=O)O)[nH]c2ccccc12	92.9	115.8	91.4*	-24.3	0.1	7.8
CC(Sc1ccsc1[N+](=O)[O-])C(=O)NCc1ccco1 (stereo not given)	90.5	107.8	-1.1	-4.0	1	11.7
CCC(C(=O)NC1CCCCC1)n1c(SCc2cccc(F)c2)nc2ccncc21 (stereo not given)	104.2	94.7	-1.8	6.1	1	-4.6
CCCn1c(/N=C/c2ccccc2O)nc2ccccc21	94.3	102.2	-5.6	2.1	1.1	6.3
CNC(=O)c1cc2c(ccc3ccccc32)o1	133.0*	96.0	7.7	13.4	0.9	-35.6
c1ccc(CSCc2cn3ccsc3n2)cc1	131.6*	123.9	0.6	-27.8	1	-34.2
CC1(C(=O)NCc2ccccn2)C=CCN1C(=O)c1ccccc1 (stereo not given)	105.1	104.1	-0.8	-7.8	1	-5.6
Cc1cccc(NC(=O)CN(C)S(=O)(=O)c2ccc(Br)cc2)n1	100.8	102.0	-2.9	4.6	1	-0.9
CCN(C(=O)CC(C)C)c1nnc(Cn2nnc3ccccc32)s1	85.8	91.0	-4.1	12.0	1	13.9
SMILES	STAT1 act	STAT3 activator	FLuc inh counter	STAT3 inh	FLuc stim CS	STAT1 blocker
COc1ccc(-c2nnn(CC(=O)N(Cc3ccccc3Cl)C(C(=O)NCC3CCCO3)c3ccco3)n2)cc1OC (stereo not given)	98.9	102.7	-4.6	-0.5	1	1.2
Cc1cc(NC(=O)CSc2nc3cc(C(=O)NCCCOC(C)C)ccc3c(=O)n2Cc2ccco2)no1	83.9	92.5	0.2	15.9	1	17.0
O=C(Nc1cc2c(cc1Br)OCCCO2)c1ccccc1	146.4*	107.3	12.4	-4.5	0.9	-51.1
COc1ccc(CSc2nc3ccccc3c(=O)n2CCCN2CCOCC2)cc1F	92.0	94.9	-2.1	8.5	1	7.9
CC(C)N=C1NN=C(c2cccs2)CS1	134.2*	107.3	31.3	-7.2	0.7	-38.1
CSc1ccc(/C=N/Nc2nc(C)cc(=O)[nH]2)cc1	109.7	83.4	68.3*	22.1	0.3	-11.0
CC(C)(C)c1csc(NC(=O)Nc2ccccc2)n1	136.5*	102.7	45.8	4.6	0.5	-39.6
N/C(=N\OC(=O)CC1CCCCC1)c1cccnc1	113.3	102.2	64.6*	2.2	0.4	-14.9
CCS(=O)(=O)c1ccc2c(c1)N(S(C)(=O)=O)CC(C(=O)NN)O2 (stereo not given)	99.7	97.9	-7.1	4.7	1.1	0.2
CN1CCN(S(=O)(=O)c2cccc(C(=O)Nc3ccccc3N3CCOCC3)c2)CC1	99.9	104.7	-7.4	-3.1	1.1	-1.5
COC(=O)c1cnn(-c2ccccc2)c1-n1cccc1C=O	99.0	98.9	-5.5	3.5	1.1	-0.8
CCOC(=O)c1[nH]c2cc(OC)c(OC)cc2c1N	105.7	89.4	-3.5	12.8	1	-6.2
Cc1ccc2cc(/C=N/Nc3nc4ccccc4[nH]3)c(Cl)nc2c1	94.5	113.4	94.3*	-16.1	0.1	6.0
Cc1ccc(NC(=O)C(=O)NCCN2CCN(S(=O)(=O)c3ccccc3)CC2)cc1C	92.5	91.0	-9.9	12.0	1.1	6.6
CC1CCCC(C)N1C(=O)CSc1nc2ccccc2s1 (stereo not given)	102.7	133.4*	0.0	-38.9	1	-2.9
COC(=O)Nc1nn(-c2ccc(OC)cc2)c(=O)c(C#N)c1C	99.4	95.7	-3.8	8.7	1	-0.6
O=C(Nc1cccnc1)c1ccc(F)cc1	99.4	86.8	-2.4	17.2	1	-0.1
O=C(CCCOc1ccc(Cl)cc1Cl)NNC(=O)c1ccc(NC(=O)c2ccccc2)cc1	101.3	105.4	-3.8	-3.7	1	-1.5
CCC/C(=N\NC(=O)c1cccc(C)c1)c1ccccc1	107.0	99.8	3.5	-2.3	1	-5.0
CCOP(=O)(O)c1cccc(OCCOCCOc2cccc(P(=O)(O)OCC)c2)c1	98.6	96.5	-5.4	6.4	1.1	-0.2

Bioassay records deposited in PubChem BioAssay by several laboratories.
